Assay results taken from publication PMC4832308 (Cancer, 2015).
≈ marks a conversion by molar mass, not a printed value. Where two headings read alike, the source gives them in different places.

System: pS6RP
Assay: blood biomarker analysis by flow cytometry and PK/PD modeling
Format: in vivo, human
Conditions: for EC50: Homo sapiens, read-out: EC50 for pS6RP inhibition
In short: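 Sodium-heparin patient whole blood, taken predose and 1.5–5 h postdose: 1 h at 37°C, 15-min anti-IgD plus LPS stimulation, lyse/fix, methanol overnight at −80°C, then CD3/CD14/CD20 and phospho-staining and flow cytometry. Bead-calibrated MFI reported as ERF. Baseline-relative change vs plasma drug (chiral LC-MS) was fitted by a direct inhibitory NONMEM model for EC50: p4EBP1 in T cells, pS6RP in B cells and monocytes.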

CO[C@H]1CC[C@H](N2C(=O)CNc3ncc(-c4ccc(C(C)(C)O)nc4)nc32)CC1 [CC‐223]
pS6RP inhibition in blood cells (30‐, 45‐, and 60‐mg dose levels, 3 hours on treatment): > 70% | EC50 (B-cell): 0.0203 µg/mL (≈ 0.0511 µM) | EC50 (Monocyte): 0.174 µg/mL (≈ 0.438 µM)
